# Sampled rows, rich in hits. Any-hit rate of the full collection: about 1.7%.
# Scp-1 inhibitor = inhibitors of human Scp-1 phosphatase | AID 493091 | inhibition, % at 20 µM | Q9GZU7 | 340,000 compounds, 0.88% hits | Recombinant Scp1, phosphopeptide, malachite green phosphate absorbance;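 active = inhibition above about 50% at 20 µM, limit read from the data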;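 note: plate controls were DMSO wells with enzyme for no effect and wells lacking enzyme for full effect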
#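 assay system = SCP-1 phosphatase catalytic domain, residues 76-261 | buffer or medium = 50 mM Tris acetate pH 5.5, 0.005% Tween-20, 10 mM MgCl2 | incubation = enzyme reaction 45 min at room temperature, colour 5 min, stabilisation 30 min | signal = Phosphate-binding colour reagent, absorbance read at 630 nm | measure = % inhibition at 20 µM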
# SUMO1-SIM PPI = modulators of human SUMO1-mediated protein-protein interactions | 360,000 compounds, 0.33% hits | SUMO1 binding to a labelled peptide, TR-FRET, 1 h | inhibition, % at 20 µM | P63165; in the data active = inhibition above about 37%
# Target sequence (P63165 whole entry, looked up): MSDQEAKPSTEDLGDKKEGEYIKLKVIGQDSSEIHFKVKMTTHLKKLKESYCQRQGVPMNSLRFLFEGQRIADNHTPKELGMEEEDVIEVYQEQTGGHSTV
# STEP block = inhibitors of human striatal-enriched phosphatase STEP. P54829. recombinant STEP, OMFP fluorogenic substrate, fluorescence. inhibition, % at 20 µM. 360,000 compounds, 0.25% hits. AID 588621;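 active = inhibition at 20 µM, scaled per plate between control wells, above about 37%, limit read from the data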;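 note: 0% = DMSO with enzyme and substrate and 100% = substrate only without enzyme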
# Target sequence (P54829 whole entry, looked up): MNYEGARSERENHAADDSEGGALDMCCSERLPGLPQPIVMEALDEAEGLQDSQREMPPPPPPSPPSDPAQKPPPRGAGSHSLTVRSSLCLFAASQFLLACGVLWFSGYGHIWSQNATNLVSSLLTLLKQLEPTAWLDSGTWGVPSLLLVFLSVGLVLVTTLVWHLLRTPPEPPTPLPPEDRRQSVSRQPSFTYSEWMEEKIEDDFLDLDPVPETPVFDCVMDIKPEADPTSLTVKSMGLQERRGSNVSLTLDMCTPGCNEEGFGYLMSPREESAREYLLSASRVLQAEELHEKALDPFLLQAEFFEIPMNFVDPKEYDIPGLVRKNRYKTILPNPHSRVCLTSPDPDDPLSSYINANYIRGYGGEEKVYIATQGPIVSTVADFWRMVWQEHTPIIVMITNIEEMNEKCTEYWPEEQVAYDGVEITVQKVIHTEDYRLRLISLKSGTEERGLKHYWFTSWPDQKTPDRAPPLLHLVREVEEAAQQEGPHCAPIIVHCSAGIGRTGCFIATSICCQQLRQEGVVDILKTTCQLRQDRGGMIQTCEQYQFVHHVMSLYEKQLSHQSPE
#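 medium = Bis-Tris buffer pH 6.0, 2.5 mM DTT, 0.005% Tween 20 | test system = STEP (striatal-enriched tyrosine phosphatase) enzyme, cell-free | measure = normalized % inhibition | compound dosing = 20 µM, 1% DMSO | also added = 25 µM OMFP | schedule = reaction 20 min, ambient temperature | measured by = fluorescence read at 480 nm ex / 540 nm em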
# LMPTP inh = blocks human LMPTP phosphatase | recombinant LMPTP-A, OMFP fluorogenic substrate, fluorescence intensity | 360,000 compounds, 0.22% hits | inhibition, % at 20 µM | P24666;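 active = compounds that cut the enzyme signal by at least half of the control window in the single-dose screen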;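 note: plate controls were DMSO wells with enzyme plus substrate for no effect and substrate without enzyme for full effect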
#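 Test system: LMPTP-A phosphatase enzyme. Amount: LMPTP-A at 0.625 nM final in the reaction. Reagent: OMFP substrate, 400 µM final. Times: 50 min at room temperature. Signal: endpoint fluorescence intensity from OMFP dephosphorylation. Read-out basis: % inhibition. Benchmarks: no-enzyme and uninhibited controls.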
# DNMT1 block = inhibitors of human DNMT1. inhibition (reported as % activation of signal), % at 10 µM. P26358. 360,000 compounds, 0.83% hits. AID 588458. DNMT1 molecular beacon, Hinp1I cleavage, fluorescence; in the data active = inhibition above about 50%
# DNMT1 interf DR = counter-screen for DNMT1 inhibitors: spectral interference, dose response; shares compounds with DNMT1 block; molecular beacon fluorescence; AID 602382; IC50, µM; 200 tested, under 10 active; call rule not given here
# DNMT1 confirm = DNMT1 inhibition confirmation, single concentration | shares compounds with DNMT1 block | DNMT1 molecular beacon HinP1I cleavage, fluorescence | inhibition, % at 10 µM | 2,300 compounds, 8% hits | AID 602385;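 active = average inhibition of at least 30% in the single-concentration confirmation test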
# DNMT1 interf = beacon fluorescence artifact counter-screen; shares compounds with DNMT1 block; DNMT1 molecular beacon spectral interference counterscreen, fluorescence 485/520; activation (fluorescence interference), % at 10 µM; 2,300 compounds, 1% hits;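 active = activation of at least 30% at 10 µM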;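 note: DNMT1 catalytic domain with a HinP1I cleavage step and a FAM/dabcyl DNA beacon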
# * hit, by the source's call; . = no result shown.
SMILES,Scp-1 inhibitor,SUMO1-SIM PPI,STEP block,LMPTP inh,DNMT1 block,DNMT1 confirm,DNMT1 interf,others
O=C(OCC(=O)N1CCCC1)c1cnc(Cl)c(Cl)c1,-5,2,0,-1,1,.,.,
COc1ccc(-c2c(C(=O)c3ccccc3)[nH]c(N)c2C(=O)NC2CC2)cc1OC,.,-12,.,-1,.,.,.,
Cc1ccc2nc(-c3ccco3)c(CC3CCCCC3)n2c1,.,0,-1,0,1,.,.,
COc1ccc(C(=O)N/C(=C\c2ccc(Cl)cc2)C(=O)NCc2ccncc2)cc1,.,-2,-3,-2,79*,3,4,
COc1ccc(C2N(C(=O)C(F)(F)F)C(C)CN2S(=O)(=O)c2ccc(C)cc2)cc1 (stereo unspecified),-13,2,0,2,0,.,.,
S=c1[nH]nc(-c2ccncc2)n1/N=C/c1cn(-c2ccccc2)nc1-c1ccccc1,3,3,-1,2,-2,.,.,
O=C(Nc1cc2c(oc1=O)CCCC2=O)c1cccc(Cl)c1,-2,-18,-7,-1,-3,.,.,
Cc1ccc(NC(=O)CC2C(=O)N(Cc3ccccc3)C(=S)N2NC(=O)c2ccccc2)c(C)c1 (stereo unspecified),3,0,0,2,81*,6,10,
O=[N+]([O-])c1ccc2c([N+](=O)[O-])ccc3c2c1CC3,.,-18,4,31,73*,25,3,
O=C(Nc1ccccc1)Nc1ncc([N+](=O)[O-])s1,-9,-29,3,2,-5,.,.,
CCCC(=O)Nc1ccc(-c2nc3cc(C)c(C)cc3o2)cc1,-3,-1,-1,-2,56*,-1,-5,
CC(C)C(NC(=O)c1ccc2c(c1)OCO2)C(=O)N/N=C/c1cccs1 (stereo unspecified),5,-5,0,0,60*,1,0,
CC(/C=C1\SC(=S)N(CCC(=O)Nc2cccc(C(=O)O)c2)C1=O)=C\c1ccccc1,-9,16,3,12,80*,12,2,
COC(=O)c1ccc(N2NC(=O)/C(=C/c3cc(OC)c(O)c(OC)c3)C2=O)cc1,33,-23,24,36,5,.,.,
Cc1c(-c2ccccc2)n[nH]c1C(=O)NN,-7,4,-2,-3,0,.,.,
Cc1ccc(S(=O)(=O)N2CCN(C(=O)COC(=O)C3CCC3)CC2)cc1,-7,-1,0,-2,-4,.,.,
Cc1ccc(S(=O)(=O)Nc2ccc(O)c(Sc3ncn[nH]3)c2)cc1,-7,0,1,0,-1,.,.,
CCOC(=O)c1c(NC(=O)COC(=O)c2ccc(O)cc2)sc(C(=O)N(C)C)c1C,-3,12,1,0,-5,.,.,
COC(=O)c1ccc2nc(C3CCCCC3)c(Cc3cccc(Cl)c3)n2c1,.,-9,2,3,6,.,.,
COc1ccc(S(=O)(=O)N2CCCCCC2)cc1C(=O)N1CCN(C(C)=O)CC1,.,1,0,0,-1,.,.,
Cc1cccc(NC(=O)c2nc[nH]c2C(=O)NCCCNC(=O)c2[nH]cnc2C(=O)Nc2cccc(C)c2)c1,0,6,5,2,73*,2,0,
CCOc1cc(/C=C2\C(=O)NN(c3ccccc3)C2=O)cc([N+](=O)[O-])c1O,13,-4,3,5,68*,11,1,
CC(C)OP(=O)(OC(C)C)C(Nc1ccccc1)c1cccnc1 (stereo unspecified),-11,-2,-2,-1,-3,.,.,
COc1ccc(NC(=O)NCCCN2CCCC2=O)cc1,-1,4,0,-2,0,.,.,
O=C(O)c1ccc(S(=O)(=O)c2ccc3c(c2)C(=O)N(c2ccc(O)cc2)C3=O)cc1,0,-14,0,0,1,.,.,
SMILES,Scp-1 inhibitor,SUMO1-SIM PPI,STEP block,LMPTP inh,DNMT1 block,DNMT1 confirm,DNMT1 interf,others
O=C(CCCN1C(=O)/C(=C\c2ccco2)SC1=S)Nc1ccc(O)cc1C(=O)O,69*,64*,43*,9,99*,4,-3,
COc1ccc(N(C(=O)Cn2nnc(-c3ccc(Cl)cc3)n2)C(C(=O)NCC2CCCO2)c2ccc(C)cc2)cc1 (stereo unspecified),-9,5,7,-1,55*,2,-3,
CN(C)c1cccc(C(=O)OCc2cc(=O)oc3cc(O)ccc23)c1,62*,15,41*,22,82*,8,2,
COc1cccc(NC(=O)CSc2nnc(-c3ccco3)c(-c3ccco3)n2)c1,66*,26,9,3,87*,2,0,
COC(=O)[C@H](CO)N1C(=O)[C@@H]2[C@H](C1=O)C1C=C[C@H]2C1,-8,4,0,-1,3,.,.,
Cc1ccc(C)c(S(=O)(=O)NCCOc2nc(NC(C)C)nc(NC(C)C)n2)c1,0,0,-1,0,1,.,.,
CCc1ccc(NC(=O)Cn2c(=O)c3cccn3c3ccccc32)cc1,-7,-1,3,1,55*,5,1,
COc1ccc2oc(C(=O)Nc3ccc(N4CCOCC4)cc3)c(C)c2c1,15,2,2,2,51*,21,2,
O=C1Nc2ccccc2/C1=C/c1cccnc1,4,-7,0,0,-2,.,.,
CSc1ccc(C2C(C#N)=C(N)Oc3c2ccc(=O)c2c(C)oc(C)c32)cc1 (stereo unspecified),-7,22,6,15,74*,4,6,
O=S(=O)(CC(CN1CCCC1)N1CCCC1)c1ccc2ccccc2c1 (stereo unspecified),-11,-2,0,0,0,.,.,
COc1ccccc1/C=C1\SC(=S)N(CCC(=O)Nc2ccc(C(=O)O)c(O)c2)C1=O,-11,4,6,12,-18,.,.,
COC(=O)C(NC(=O)CCc1nnc2ccc(N3CCCCC3)nn12)C(C)C (stereo unspecified),-2,11,2,-1,0,.,.,
Cc1ccccc1N=C1NC(=O)CC(c2ccccc2)S1 (stereo unspecified),-9,2,-1,1,0,.,.,
CCOC(=O)c1ccc(N/N=C/c2cc(Br)cc([N+](=O)[O-])c2O)cc1,-5,-3,3,2,70*,7,2,
CCCCOc1ccc(C(=O)NCC(=O)NCC(c2ccc(OC)cc2)N2CCCC2)cc1 (stereo unspecified),-3,-48,-3,-11,-4,.,.,
O=C(CCCN1C(=O)/C(=C/c2cccs2)SC1=S)Nc1cc([N+](=O)[O-])ccc1O,-5,-3,1,0,-1,.,.,

# Assay outcomes from PubChem BioAssay.
